For assay [1], the target named is Acetylcholinesterase (Electrophorus electricus) (UniProt O42275). The assay can be described thus: Irreversible inhibition of Electrophorus electricus AChE by Ellman's method. The method in brief: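 Reversibility was probed by following AChE inhibition over time in the modified Ellman assay (acetylthiocholine substrate). Activity is referred to solvent control. Mean ± SEM of at least eight independent experiments.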
In general terms: In Ellman's method for cholinesterases, released thiocholine reacts with DTNB.

The subject of assay [2] is MRC5. Briefly: Cytotoxicity against human MRC5 after 45 hrs by XTT proliferation assay. The assay is classed as functional, cell-based. The method in brief: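 Human fetal lung fibroblasts (MRC-5) treated with compound, then XTT added at 1, 15 and 41 h. Dehydrogenase cleavage of XTT to orange formazan ran for 4 h and was read photometrically at two wavelengths. Viability is given relative to solvent-only cells. For the 15 h figure, mean ± SEM of at least six independent experiments.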
In general terms: Tetrazolium assays rely on reduction of a dye to a coloured formazan, in cell work by metabolically active cells.

For assay [3], the target named is Acetylcholinesterase (Electrophorus electricus) (UniProt O42275). Briefly: Inhibition of Electrophorus electricus AChE at 100 uM by Ellman's method relative to control. In short, it runs like this: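 Modified colorimetric Ellman assay: AChE hydrolyses acetylthiocholine to thiocholine. Final compound concentration 100 µM, read after 15 min. […] Mean ± SEM of at least eight independent experiments.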

The target in assay [4] is Acetylcholinesterase (Electrophorus electricus, UniProt O42275). The assay can be described thus: Inhibition of Electrophorus electricus AChE by Ellman's method. The method in brief:
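Ellman-type colorimetric assay with acetylthiocholine as substrate. Four concentrations between 30 and 300 µM were tested, inhibition taken as % of solvent control, and IC50 derived from the concentration–inhibition plot. Mean ± standard deviation of at least eight independent experiments.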

For three compounds, inhibition, Activity and IC50 results are on record in ChEMBL document CHEMBL1641530, “Silanetriols as in vitro inhibitors for AChE” (Bioorg Med Chem Lett, 2011).

Activity calls are given as the source filed them. The calls are words filed in the database; no cut-off is given here.

Acetylcholinesterase (Electrophorus electricus), sequence (O42275 24-633 limits assumed): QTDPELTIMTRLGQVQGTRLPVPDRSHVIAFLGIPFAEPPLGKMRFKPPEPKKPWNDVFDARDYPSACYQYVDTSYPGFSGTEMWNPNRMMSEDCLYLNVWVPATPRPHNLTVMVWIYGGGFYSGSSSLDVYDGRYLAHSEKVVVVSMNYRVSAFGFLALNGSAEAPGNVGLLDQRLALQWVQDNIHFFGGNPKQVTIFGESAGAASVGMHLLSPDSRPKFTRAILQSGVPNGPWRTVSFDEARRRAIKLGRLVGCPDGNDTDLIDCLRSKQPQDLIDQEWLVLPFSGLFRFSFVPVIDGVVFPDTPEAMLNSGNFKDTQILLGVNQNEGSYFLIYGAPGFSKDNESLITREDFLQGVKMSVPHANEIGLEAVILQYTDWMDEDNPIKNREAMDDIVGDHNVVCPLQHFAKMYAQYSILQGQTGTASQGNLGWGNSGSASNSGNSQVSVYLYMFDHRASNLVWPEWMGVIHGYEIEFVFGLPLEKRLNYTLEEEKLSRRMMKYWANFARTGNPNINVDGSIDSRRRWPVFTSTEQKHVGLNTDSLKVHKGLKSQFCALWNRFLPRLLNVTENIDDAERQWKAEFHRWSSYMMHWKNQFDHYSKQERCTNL
Acetylcholinesterase, sequence (O42275 whole entry): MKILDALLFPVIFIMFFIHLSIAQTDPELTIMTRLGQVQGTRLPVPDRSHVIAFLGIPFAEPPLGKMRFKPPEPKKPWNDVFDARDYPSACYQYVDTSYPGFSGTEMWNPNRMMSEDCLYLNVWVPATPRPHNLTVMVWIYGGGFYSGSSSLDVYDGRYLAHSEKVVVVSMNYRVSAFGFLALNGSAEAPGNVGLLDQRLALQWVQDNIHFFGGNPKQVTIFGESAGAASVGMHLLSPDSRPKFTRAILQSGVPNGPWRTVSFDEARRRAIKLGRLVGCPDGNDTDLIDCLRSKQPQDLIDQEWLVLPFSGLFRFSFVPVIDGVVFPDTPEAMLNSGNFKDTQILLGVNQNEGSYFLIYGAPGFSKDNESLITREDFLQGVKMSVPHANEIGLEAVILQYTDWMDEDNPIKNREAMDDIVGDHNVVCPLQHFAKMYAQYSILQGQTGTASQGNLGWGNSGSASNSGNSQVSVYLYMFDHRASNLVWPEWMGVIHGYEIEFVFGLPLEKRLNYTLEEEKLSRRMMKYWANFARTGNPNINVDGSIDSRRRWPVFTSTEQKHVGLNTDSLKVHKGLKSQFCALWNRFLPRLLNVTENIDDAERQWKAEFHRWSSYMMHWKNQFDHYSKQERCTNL

For `Cc1cc(C)c(-c2cccc(-c3c(C)cc(C)cc3C)c2[Si](O)(O)O)c(C)c1`, the inhibition result in assay [1] was “inactive”. In addition, in assay [2], the result was inactive. Further, the inhibition in assay [3] stood at 12%.
Turning to `O[Si](O)(O)C1CCCCC1` [CYCLOHEXYLSILANETRIOL], the inhibition entry in assay [1] was “inactive”. In addition, the 50% inhibitory concentration (IC50) in assay [4] worked out at 121 µM. For the same compound, the outcome in assay [2] was inactive. The compound further showed an inhibition in assay [3] of 45%.
Turning to `CCC(C)(C)[Si](O)(O)O`, the inhibition result in assay [1] is “inactive”. The outcome in assay [2] was inactive. Further, the inhibition in assay [3] worked out at 10%.

For orientation: inhibition means the drop in the measured response relative to a control, in per cent. Usually IC50 stands for the concentration that gives 50% inhibition. Low values mean inhibition by little substance, high ones a need for much substance.
